Laboratory results from ChEMBL document CHEMBL1275265, “Synthesis and biological evaluation of N-antipyrine-4-substituted amino-3-chloromaleimide derivatives” (Eur J Med Chem, 2010).
In brackets after ≈: the same amount, converted by molar mass. Activity calls are given as the source filed them. No cut-off for these calls is given here.

Tests used:
[1] = test system: Aspergillus fumigatus; test: Antifungal activity against Aspergillus fumigatus ATCC 26934 by agar dilution method; type: functional
In short: (§1)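 Filamentous fungi (hyalohyphomycetes, dermatophytes) were grown on SDA. Spore suspensions were set to 1.0–5.0 × 10^6 spores/mL by hemocytometer count. 1 µL was inoculated onto 1 mL SDA slants holding compound at 10–100 µg/mL (two-fold DMSO dilutions, final DMSO ≤2%), then incubated at 28–30 °C. Drug-free blank and ketoconazole control included; repeated three times; MIC determined.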

[2] = test system: Cryptococcus neoformans; test: Antifungal activity against Cryptococcus neoformans ATCC 32264 by agar dilution method; type: functional
In short: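 Yeasts were grown on Sabouraud dextrose agar and adjusted to 1.0–5.0 × 10^6 cell/mL (0.5 McFarland). Agar dilution used 1 mL SDA slants holding two-fold DMSO dilutions of compound at 10–100 µg/mL, with final DMSO ≤2%. 1 µL of inoculum was added per slant, then incubated at 35 °C. Drug-free blank and ketoconazole positive control included; triplicate runs; MIC read.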

[3] = test system: Nannizzia gypsea; test: Antifungal activity against Microsporum gypseum C115 by agar dilution method; type: functional; in short: as §1
[4] = test system: Rhizopus; test: Antifungal activity against Rhizopus CL35 by agar dilution method; type: functional; in short: as §1
[5] = test system: Trichophyton mentagrophytes; test: Antifungal activity against Trichophyton mentagrophytes ATCC 9972 by agar dilution method; type: functional; in short: as §1
[6] = test system: Trichophyton rubrum; test: Antifungal activity against Trichophyton rubrum C137 by agar dilution method; type: functional; in short: as §1
[7] = test system: Salmonella typhimurium; test: Antibacterial activity against Salmonella Typhimurium ATCC 14028 at < 100 ug/mL by agar dilution method; type: functional, organism-based; conditions: Salmonella enterica subsp. enterica serovar Typhimurium
In short: (§2)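 Agar dilution on 1 mL Mueller-Hinton agar slants. Compounds were serially two-fold diluted in DMSO (final DMSO ≤2%) to give 10–100 µg/mL in the medium. Bacteria were grown on MHA at 35 °C for 24 h, suspended in 0.86% saline at 1.5 × 10^8 cell/mL (0.5 McFarland), and 1 µL was added per slant. Slants were incubated at 35 °C. Drug-free blank included; each assay run three times; MIC recorded.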

[8] = test system: Proteus mirabilis; test: Antibacterial activity against Proteus mirabilis ATCC 25933 at < 100 ug/mL by agar dilution method; type: functional, organism-based; in short: as §2
[9] = test system: Staphylococcus saprophyticus; test: Antibacterial activity against Staphylococcus saprophyticus ATCC 35552 at < 100 ug/mL by agar dilution method; type: functional, organism-based; in short: as §2
[10] = test system: Streptococcus agalactiae; test: Antibacterial activity against Streptococcus agalactiae ATCC 13813 at < 100 ug/mL by agar dilution method; type: functional; in short: as §2
[11] = test system: Pseudomonas aeruginosa; test: Antibacterial activity against Pseudomonas aeruginosa ATCC 27853 at < 100 ug/mL by agar dilution method; type: functional, organism-based; in short: as §2
[12] = test system: Staphylococcus aureus; test: Antibacterial activity against Staphylococcus aureus ATCC 6538P at < 100 ug/mL by agar dilution method; type: functional, organism-based; in short: as §2
[13] = test system: Bacillus cereus; test: Antibacterial activity against Bacillus cereus ATCC 14579 at < 100 ug/mL by agar dilution method; type: functional; in short: as §2
[14] = test system: Bacillus subtilis; test: Antibacterial activity against Bacillus subtilis ATCC 23858 at < 100 ug/mL by agar dilution method; type: functional, organism-based; in short: as §2
[15] = test system: Enterobacter cloacae; test: Antibacterial activity against Enterobacter cloacae ATCC 35030 at < 100 ug/mL by agar dilution method; type: functional, organism-based; in short: as §2
[16] = test system: Escherichia coli; test: Antibacterial activity against Escherichia coli ATCC 11775 at < 100 ug/mL by agar dilution method; type: functional, organism-based; in short: as §2
[17] = Toxicity in Artemia salina assessed as mortality after 24 hrs; type: organism-based; conditions: in vivo
In short: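 Artemia salina hatched at pH 9.0 (Na2CO3), 25 °C, strong aeration, continuous light (2000 Lux). Phototropic nauplii were collected about 12 h after hatching, and groups of 10 were exposed per well to various compound concentrations for 24 h. Survivors were counted and % deaths calculated.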

[18] = test system: Mus musculus; test: Antinociceptive activity in Swiss mouse assessed as inhibition of acetic acid-induced writhing at 10 mg/kg, ip administered 30 mins before acetic acid challenge measured after 20 mins relative to control; type: functional; conditions: route intraperitoneal
In short: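 Mice were given 10 mg/kg i.p. in Tween 80/0.9% NaCl (Tween ≤5%) 30 min before i.p. 0.6% acetic acid, at 20–22 °C. Abdominal constrictions plus hind-limb stretching were counted cumulatively over 20 min in individual funnels. Groups of six, randomized and blinded. Inhibition was calculated versus vehicle controls (10 ml/kg i.p.); ANOVA with Dunnett's test.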

[19] = test system: Mus musculus; test: Antinociceptive activity in Swiss mouse assessed as inhibition of acetic acid-induced abdominal contraction at 0.1 to 100 mg/kg, ip administered 30 mins before acetic acid challenge measured after 20 mins relative to control; type: functional, Abdominal cavity; conditions: dose mg/kg 0.1-100; route intraperitoneal
In short: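 Writhing dose-response in mice: compounds at 0.1–10 mg/kg and standard drugs at 10–100 mg/kg, i.p. in Tween 80/saline, 30 min before i.p. 0.6% acetic acid. Constrictions and stretches were counted for 20 min at 20–22 °C, with six to eight animals per group. ID50 (dose halving the response versus control) was given as geometric mean with 95% confidence limits.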

Compound | MIC [1] [µg/mL] | MIC [2] [µg/mL] | MIC [3] [µg/mL] | MIC [4] [µg/mL] | MIC [5] [µg/mL] | MIC [6] [µg/mL] | Activity [7] | Activity [8] | Activity [9] | Activity [10] | Activity [11] | Activity [12] | Activity [13] | Activity [14] | Activity [15] | Activity [16] | LC50 at 24 h [17] [µg/mL] | inhibition in vivo at 10 mg/kg [18] [%] | inhibition (INH) [19] [%]
CC(=O)N1CCN(c2ccc(OCC3COC(Cn4ccnc4)(c4ccc(Cl)cc4Cl)O3)cc2)CC1 (stereo unspecified) [KETOCONAZOLE] | 7 (≈ 13.2 µM) | 5 (≈ 9.41 µM) | 6 (≈ 11.3 µM) | 15 (≈ 28.2 µM) | 8 (≈ 15.1 µM) | 3 (≈ 5.65 µM) | – | – | – | – | – | – | – | – | – | – | – | – | –
COc1ccc(NC2=C(Cl)C(=O)N(c3c(C)n(C)n(-c4ccccc4)c3=O)C2=O)cc1 | – | – | – | – | – | – | inactive | inactive | inactive | inactive | inactive | inactive | inactive | inactive | inactive | inactive | > 1000 | 31.2 | –
Cc1c(N2C(=O)C(Cl)=C(NCCc3ccccc3)C2=O)c(=O)n(-c2ccccc2)n1C | – | – | – | – | – | – | inactive | inactive | inactive | inactive | inactive | inactive | inactive | inactive | inactive | inactive | > 1000 | 81.8 | –
Cc1c(N2C(=O)C(Cl)=C(Nc3cccc([N+](=O)[O-])c3)C2=O)c(=O)n(-c2ccccc2)n1C | – | – | – | – | – | – | inactive | inactive | inactive | inactive | inactive | inactive | inactive | inactive | inactive | inactive | > 1000 | 29.5 | –
Cc1cccc(NC2=C(Cl)C(=O)N(c3c(C)n(C)n(-c4ccccc4)c3=O)C2=O)c1 | – | – | – | – | – | – | inactive | inactive | inactive | inactive | inactive | inactive | inactive | inactive | inactive | inactive | 90.5 (≈ 214 µM) | 49.7 | –
COc1cccc(NC2=C(Cl)C(=O)N(c3c(C)n(C)n(-c4ccccc4)c3=O)C2=O)c1 | – | – | – | – | – | – | inactive | inactive | inactive | inactive | inactive | inactive | inactive | inactive | inactive | inactive | > 1000 | 56.7 | –
Cc1c(N2C(=O)C(Cl)=C(Nc3cccc(C(=O)O)c3)C2=O)c(=O)n(-c2ccccc2)n1C | – | – | – | – | – | – | inactive | inactive | inactive | inactive | inactive | inactive | inactive | inactive | inactive | inactive | > 1000 | 33.9 | –
Cc1c(N2C(=O)C(Cl)=C(Nc3cccc(Cl)c3)C2=O)c(=O)n(-c2ccccc2)n1C | – | – | – | – | – | – | inactive | inactive | inactive | inactive | inactive | inactive | inactive | inactive | inactive | inactive | 86.2 (≈ 195 µM) | 38.9 | –
COc1cc(NC2=C(Cl)C(=O)N(c3c(C)n(C)n(-c4ccccc4)c3=O)C2=O)cc(OC)c1 | – | – | – | – | – | – | inactive | inactive | inactive | inactive | inactive | inactive | inactive | inactive | inactive | inactive | 249 (≈ 530 µM) | 72 | –
Cc1c(N2C(=O)C(Cl)=C(N3CCCCC3)C2=O)c(=O)n(-c2ccccc2)n1C | – | – | – | – | – | – | inactive | inactive | inactive | inactive | inactive | inactive | inactive | inactive | inactive | inactive | > 1000 | 84.6 | –
Cc1c(N2C(=O)C(Cl)=C(Nc3ccc(C(=O)O)cc3)C2=O)c(=O)n(-c2ccccc2)n1C | – | – | – | – | – | – | inactive | inactive | inactive | inactive | inactive | inactive | inactive | inactive | inactive | inactive | > 1000 | 63.6 | –
Cc1c(N2C(=O)C(Cl)=C(c3ccc[nH]3)C2=O)c(=O)n(-c2ccccc2)n1C | – | – | – | – | – | – | inactive | inactive | inactive | inactive | inactive | inactive | inactive | inactive | inactive | inactive | > 1000 | 23.3 | –
Cc1cc(C)cc(NC2=C(Cl)C(=O)N(c3c(C)n(C)n(-c4ccccc4)c3=O)C2=O)c1 | – | – | – | – | – | – | inactive | inactive | inactive | inactive | inactive | inactive | inactive | inactive | inactive | inactive | > 1000 | 68.4 | –
Cc1c(N(C)CS(=O)(=O)[O-])c(=O)n(-c2ccccc2)n1C.[Na+] [DIPYRONE SODIUM] | – | – | – | – | – | – | – | – | – | – | – | – | – | – | – | – | – | 33 | 54
Cc1c(N2C(=O)C(Cl)=C(N3CCN(c4ccccn4)CC3)C2=O)c(=O)n(-c2ccccc2)n1C | – | – | – | – | – | – | inactive | inactive | inactive | inactive | inactive | inactive | inactive | inactive | inactive | inactive | > 1000 | 77.7 | –
Cc1ccc(NC2=C(Cl)C(=O)N(c3c(C)n(C)n(-c4ccccc4)c3=O)C2=O)cc1 | – | – | – | – | – | – | inactive | inactive | inactive | inactive | inactive | inactive | inactive | inactive | inactive | inactive | > 1000 | 33.6 | –
